≈ marks a conversion by molar mass, not a printed value. Calls of active or inactive are those of the source. The calls are words filed in the database; no cut-off is given here.
Columns and labels:
[1] = target: T1, Glycogen synthase kinase-3 beta (Homo sapiens, UniProt P49841); assay: Inhibition of GSK3beta in human SH-SY5Y cells assessed as reduction in copper-induced tau hyperphosphorylation at 10 mM preincubated for 1 hr followed by copper addition and measured after 26 hrs by ELISA; type: cell-based; details: in the assay text read “16 hrs” for “26 hrs”
Procedure, shortened: (§1)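 Differentiated SH-SY5Y cells pretreated 1 h with test agent (LiCl 10 mM reference; compounds 10 μM), then copper 400 μM for 16 h; cells scraped, phospho-tau quantified by immunoenzymatic assay at 450 nm; mean ± SEM.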
Target sequence in this assay (P49841 whole entry, looked up): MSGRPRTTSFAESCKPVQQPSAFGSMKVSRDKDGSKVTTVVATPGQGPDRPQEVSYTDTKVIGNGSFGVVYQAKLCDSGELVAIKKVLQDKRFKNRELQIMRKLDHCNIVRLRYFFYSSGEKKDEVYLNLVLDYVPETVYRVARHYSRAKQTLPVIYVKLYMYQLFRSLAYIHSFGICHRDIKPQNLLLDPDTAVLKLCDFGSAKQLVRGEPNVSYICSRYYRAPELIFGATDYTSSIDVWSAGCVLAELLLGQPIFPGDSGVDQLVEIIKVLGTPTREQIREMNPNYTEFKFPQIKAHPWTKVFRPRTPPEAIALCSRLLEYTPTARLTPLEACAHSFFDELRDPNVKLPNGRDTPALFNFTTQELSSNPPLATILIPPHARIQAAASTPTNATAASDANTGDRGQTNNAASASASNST

[2] = Toxicity in zebra fish embryo at 25 uM dosed at 5 hpf and measured after 44 to 48 hpf by microscopic based assay; type: organism-based, Danio rerio; details: zebrafish, in vivo
[3] = target: T2, Histone deacetylase (Homo sapiens) (UniProt Q13547+O15379+Q9UBN7+Q92769+Q9UQL6+Q8WUI4+Q9BY41+Q96DB2+P56524+Q9UKV0+Q969S8); assay: Inhibition of HDAC in human SH-SY5Y cells assessed as increase in acetylation of histone 3 at lysines 9/14 at 5 uM incubated for 30 hrs by Western blot analysis; type: cell-based
Procedure, shortened: (§2)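 Human neuroblastoma SH-SY5Y cells treated 30 h at 0.1, 1.0 and 5.0 μM; cell lysates probed by Western blot for acetylated α-tubulin (HDAC6 cellular marker) and histone H3 acetylated at lysines 9/14 (H3K9K14ac).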

[4] = Toxicity in zebra fish embryo assessed as crooked tail at 50 to 75 uM uM dosed at 5 hpf and measured after 44 to 48 hpf by microscopic based assay; type: organism-based, Danio rerio; details: zebrafish, in vivo
[5] = target: T3, Protein deacetylase HDAC6 (Homo sapiens) (UniProt Q9UBN7); assay: Inhibition of HDAC6 in human SH-SY5Y cells assessed as increase in acetylation of alpha-tubulin incubated for 30 hrs by Western blot analysis; type: cell-based; procedure, shortened: as §2
T3 sequence (whole entry): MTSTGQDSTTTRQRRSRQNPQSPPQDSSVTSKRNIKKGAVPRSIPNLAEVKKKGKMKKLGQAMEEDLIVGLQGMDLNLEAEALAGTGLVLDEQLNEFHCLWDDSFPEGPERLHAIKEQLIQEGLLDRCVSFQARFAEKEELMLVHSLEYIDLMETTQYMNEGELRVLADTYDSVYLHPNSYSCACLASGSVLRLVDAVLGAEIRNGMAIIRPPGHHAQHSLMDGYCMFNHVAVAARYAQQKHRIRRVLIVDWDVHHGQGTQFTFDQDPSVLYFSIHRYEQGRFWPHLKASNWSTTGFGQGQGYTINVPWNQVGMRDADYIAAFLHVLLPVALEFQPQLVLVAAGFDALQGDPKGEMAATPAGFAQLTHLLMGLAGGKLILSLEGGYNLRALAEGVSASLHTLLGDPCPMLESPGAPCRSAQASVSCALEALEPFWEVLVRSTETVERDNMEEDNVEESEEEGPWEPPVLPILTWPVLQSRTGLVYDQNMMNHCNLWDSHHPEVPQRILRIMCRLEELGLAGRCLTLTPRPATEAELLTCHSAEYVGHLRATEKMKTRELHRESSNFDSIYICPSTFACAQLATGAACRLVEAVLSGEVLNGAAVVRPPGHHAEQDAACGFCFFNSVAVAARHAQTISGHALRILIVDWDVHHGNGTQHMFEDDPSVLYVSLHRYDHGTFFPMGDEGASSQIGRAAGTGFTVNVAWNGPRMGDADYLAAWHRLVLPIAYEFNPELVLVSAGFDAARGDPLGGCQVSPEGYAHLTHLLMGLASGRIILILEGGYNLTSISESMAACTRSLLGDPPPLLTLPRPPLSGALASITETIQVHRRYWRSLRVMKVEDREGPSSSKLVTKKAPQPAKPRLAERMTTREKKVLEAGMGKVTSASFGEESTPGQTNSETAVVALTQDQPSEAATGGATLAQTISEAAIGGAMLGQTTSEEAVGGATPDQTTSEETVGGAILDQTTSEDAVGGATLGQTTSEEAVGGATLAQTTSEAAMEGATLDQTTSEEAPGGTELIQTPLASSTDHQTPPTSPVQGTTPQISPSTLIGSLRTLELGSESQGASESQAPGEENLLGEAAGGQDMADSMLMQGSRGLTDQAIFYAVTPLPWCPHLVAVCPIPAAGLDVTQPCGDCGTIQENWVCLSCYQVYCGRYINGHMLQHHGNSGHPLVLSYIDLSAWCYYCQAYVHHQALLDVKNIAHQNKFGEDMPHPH

[6] = target: T1, Glycogen synthase kinase-3 beta; assay: Inhibition of GSK3beta in human SH-SY5Y cells assessed as reduction in copper-induced tau hyperphosphorylation at 10 uM preincubated for 1 hr followed by copper addition and measured after 26 hrs by ELISA; type: cell-based; details: in the assay text read “16 hrs” for “26 hrs”; procedure, shortened: as §1
Target sequence in this assay (P49841 whole entry, looked up): as the sequence (P49841 whole entry, looked up) above

SH-SY5Y [7] = assay: Neuroprotective activity against H2O2-induced cell death in human SH-SY5Y cells at 0.1 uM incubated for 24 hrs by MTS assay; type: functional, cell-based
Procedure, shortened: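 SH-SY5Y cells challenged 24 h with H2O2 (25 and 50 μM) in presence of compounds (0.1–10 μM), alone or as a two-compound combination; viability by MTS assay as % of control.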

[8] = Toxicity in zebra fish embryo assessed as stunted tail at 50 to 75 uM uM dosed at 5 hpf and measured after 44 to 48 hpf by microscopic based assay; type: organism-based, Danio rerio; details: zebrafish, in vivo
[9] = Toxicity in zebra fish embryo assessed as lethality at < 100 uM dosed at 5 hpf and measured after 44 to 48 hpf by microscopic based assay; type: organism-based, Danio rerio; details: zebrafish, in vivo
Procedure, shortened: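 Wild-type zebrafish embryos exposed to the compound at concentrations below 100 μM, including 25, 50 and 75 μM. Control embryos were kept in 2% DMSO vehicle. Embryos were scored for lethality, and their morphology, including tail and eye formation, was inspected by imaging.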

[10] = Toxicity in zebra fish embryo assessed as malformation of eye at 75 uM uM dosed at 5 hpf and measured after 44 to 48 hpf by microscopic based assay; type: organism-based, Danio rerio; details: zebrafish, in vivo
SH-SY5Y [11] = assay: Induction of neurogenesis in human SH-SY5Y cells assessed as upregulation of N-myc mRNA at 10 uM incubated for 24 hrs by RT-PCR analysis; type: functional, cell-based
Procedure, shortened: (§3)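 SH-SY5Y cells treated 24 h (10 μM, or 1 μM for one parent compound; retinoic acid positive control); GAP43, N-myc and MAP-2 mRNA measured by RT-PCR, expressed as fold of control.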

SH-SY5Y [12] = assay: Induction of neurogenesis in human SH-SY5Y cells assessed as stimulation of neurite outgrowth at 10 uM incubated for 72 hrs by phase contrast microscopic analysis; type: functional, cell-based
Procedure, shortened: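 SH-SY5Y cells treated 72 h at 10 μM, retinoic acid (10 μM) as positive control; neurite-bearing cells scored from images taken at 20× magnification.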

[13] = Toxicity in zebra fish embryo assessed as development perturbation at 75 uM dosed at 5 hpf and measured after 44 to 48 hpf by microscopic based assay; type: organism-based, Danio rerio; details: zebrafish, in vivo
Microglia [14] = assay: Immunomodulatory activity in LPS treated Wistar rat primary microglial cells assessed as effect on TREM2 expression level at 5 to 50 uM incubated for 24 hrs by western blot analysis; type: functional, cell-based
Procedure, shortened: (§4)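 Primary microglial cells treated 24 h with LPS in presence or absence of test compound; NOS2, MRC1 and TREM2 protein assessed by Western blot, normalized to GAPDH.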

[15] = test system: Cerebellar granule neurone; assay: Neuroprotective activity against 6-OHDA-induced cell death in Wistar rat primary cerebellar granule neurons at 5 uM preincubated for 6 hrs followed by 6-OHDA addition and measured after 24 hrs by MTT assay; type: functional, cell-based
Procedure, shortened: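 Primary differentiated cerebellar granule neurons challenged with 6-OHDA with or without test compound; viability assessed; mean ± SE of at least 3 experiments in quadruplicate, one-way ANOVA with Bonferroni post hoc test.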

SH-SY5Y [16] = assay: Induction of neurogenesis in human SH-SY5Y cells assessed as upregulation of MAP-2 mRNA at 10 uM incubated for 24 hrs by RT-PCR analysis; type: functional, cell-based; procedure, shortened: as §3
SH-SY5Y [17] = assay: Cytotoxicity against human SH-SY5Y cells up to 100 uM incubated for 24 hrs by MTS assay; type: cell-based
Procedure, shortened: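 SH-SY5Y cells exposed to test compound for 24 h at 37 °C; viability read by MTS assay and expressed as % of untreated control.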

[18] = target: T2, Histone deacetylase (Homo sapiens); assay: Inhibition of HDAC in human SH-SY5Y cells assessed as increase in acetylation of histone 3 at lysines 9/14 at 0.1 to 5 uM incubated for 30 hrs by Western blot analysis; type: cell-based; procedure, shortened: as §2
[19] = Aqueous solubility of the compound in PBS incubated for 24 hrs under continuous stirring condition by UV spectrometric assay; type: physicochemical
[20] = target: T1, Glycogen synthase kinase-3 beta; assay: Inhibition of human recombinant GSK3beta using GSM as substrate incubated for 30 mins by luminescence based assay
Target sequence in this assay (P49841 whole entry): as the sequence (P49841 whole entry, looked up) above

Microglia [21] = assay: Immunomodulatory activity in LPS treated Wistar rat primary microglial cells assessed as decrease in MRC1 expression level at 5 to 50 uM incubated for 24 hrs by western blot analysis; type: functional, cell-based; procedure, shortened: as §4
[22] = target: T4, Protein deacetylase HDAC6 (Homo sapiens, UniProt Q9UBN7); assay: Inhibition of human recombinant his tagged HDAC6 expressed in baculovirus infected […] insect cells using batcp as substrate incubated for 1 hr by fluorescence based assay
T4 sequence (Q9UBN7 whole entry): T3 sequence (whole entry)

SH-SY5Y [23] = assay: Induction of neurogenesis in human SH-SY5Y cells assessed as upregulation of GAP43 mRNA at 10 uM incubated for 24 hrs by RT-PCR analysis; type: functional, cell-based; procedure, shortened: as §3
SH-SY5Y [24] = assay: Cytoprotective activity against human SH-SY5Y cells assessed as restoration of H2O2-induced p53 expression level at 10 uM incubated for 24 hrs; type: functional, cell-based
Procedure, shortened: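 SH-SY5Y cells exposed to H2O2 (50 μM) with or without test compound (10 μM); p53 protein levels then measured.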

Microglia [25] = assay: Immunomodulatory activity in LPS treated Wistar rat primary microglial cells assessed as decrease in NOS2 expression level at 5 to 50 uM incubated for 24 hrs by western blot analysis; type: functional, cell-based; procedure, shortened: as §4
Histone deacetylase 1 = Histone deacetylase 1 (Homo sapiens, UniProt Q13547); assay: Inhibition of human recombinant his tagged HDAC1 expressed in baculovirus infected […] insect cells using tertbutyloxycarbonyl (Boc)-(Ac)-Lys-7-amino-4-methylcoumarin as substrate incubated for 1 hr by fluorescence based assay
Sequence of Histone deacetylase 1 (Q13547 whole entry): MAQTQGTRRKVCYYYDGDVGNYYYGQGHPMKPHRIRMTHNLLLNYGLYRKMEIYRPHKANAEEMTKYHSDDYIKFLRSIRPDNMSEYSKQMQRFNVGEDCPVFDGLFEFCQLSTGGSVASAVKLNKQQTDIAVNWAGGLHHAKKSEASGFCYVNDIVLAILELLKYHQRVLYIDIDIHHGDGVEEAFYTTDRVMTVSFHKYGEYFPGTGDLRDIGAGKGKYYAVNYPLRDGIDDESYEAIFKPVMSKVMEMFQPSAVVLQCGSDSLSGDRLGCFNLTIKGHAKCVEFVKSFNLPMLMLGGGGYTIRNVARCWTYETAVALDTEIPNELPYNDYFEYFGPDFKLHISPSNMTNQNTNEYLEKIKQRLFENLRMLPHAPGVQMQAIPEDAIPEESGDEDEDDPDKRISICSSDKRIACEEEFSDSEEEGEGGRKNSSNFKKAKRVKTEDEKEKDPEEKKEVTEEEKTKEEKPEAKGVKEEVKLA

## [Cl-].[Li+]
[1]
  inhibition: Active

## O=C(CCCCCNC(=S)Nc1ccc2c(c1)C(=O)NC2=O)NO
[2]
  Activity: Non-Toxic
[3]
  inhibition: inactive
[4]
  Activity: Toxic
[5]
  inhibition: Dose-dependent effect
[6]
  inhibition: Active
SH-SY5Y [7]
  Activity: Active
[8]
  Activity: Toxic
[9]
  Activity: Non-Toxic
[10]
  Activity: Toxic
SH-SY5Y [11]
  Activity: Active
SH-SY5Y [12]
  Activity: Active
[13]
  Activity: Toxic
Microglia [14]
  Activity: inactive
[15]
  Activity: Active
SH-SY5Y [16]
  Activity: Active
SH-SY5Y [17]
  Activity: Non-Toxic
[18]
  inhibition: inactive
[19]
  solubility at 24 h: 153 µM (≈ 53.8 µg/mL)
[20]
  IC50: 2.69 µM
Microglia [21]
  Activity: Active
[22]
  IC50: 3.19 µM
SH-SY5Y [23]
  Activity: Active
SH-SY5Y [24]
  Activity: Active
Microglia [25]
  Activity: Active
Histone deacetylase 1
  IC50: 12.8 µM
